Screening data as filed in PubChem BioAssay.
In the library only some 3.1% were active in any assay of this set; here they are far more common.
Apaf-1 inh: inhibitors of human Apaf-1 apoptosome, primary screen, biochemical, DEVD-Rh110 fluorescence, uHTS; AID 489030, 2010; inhibition, % at 20 µM; reconstituted apoptosome caspase-3 activity; 330,000 tested, 0.71% active; Apoptotic protease-activating factor 1 (Homo sapiens), O14727; active = inhibition of at least 40% at 20 µM
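Material: reconstituted apoptosome with Apaf-1, cytochrome c, caspase-9, procaspase-3, dATP; medium: pH 7.5 Hepes buffer with CHAPS, BSA, DTT; also added: cytochrome c and DEVD-Rh110 substrate; timing: 30 min plus 50 min, RT; signal: Rh110 fluorescence intensity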
MEKK2 mut-MEK5: MEK5 binding signal on mutant MEKK2 PB1, primary screen, biochemical, multiplex bead flow cytometry, Alexa488-MEK5; Alexa488-MEK5 binding to MEKK2 mutant; percent response, % at 10 µM; 290,000 tested, 0.35% active; in the data active = percent response above about 24%, passing the limit was not always enough
PREPL inh: PREPL enzyme inhibitors, primary screen, biochemical, fluorescence polarization; recombinant PREPL, fluorescence polarization activity-based probe; 320,000 tested, 0.68% active; inhibition, % at 5.96 µM; Prolyl endopeptidase-like (Homo sapiens), Q4J6C6
Target sequence (Q4J6C6 whole entry, looked up): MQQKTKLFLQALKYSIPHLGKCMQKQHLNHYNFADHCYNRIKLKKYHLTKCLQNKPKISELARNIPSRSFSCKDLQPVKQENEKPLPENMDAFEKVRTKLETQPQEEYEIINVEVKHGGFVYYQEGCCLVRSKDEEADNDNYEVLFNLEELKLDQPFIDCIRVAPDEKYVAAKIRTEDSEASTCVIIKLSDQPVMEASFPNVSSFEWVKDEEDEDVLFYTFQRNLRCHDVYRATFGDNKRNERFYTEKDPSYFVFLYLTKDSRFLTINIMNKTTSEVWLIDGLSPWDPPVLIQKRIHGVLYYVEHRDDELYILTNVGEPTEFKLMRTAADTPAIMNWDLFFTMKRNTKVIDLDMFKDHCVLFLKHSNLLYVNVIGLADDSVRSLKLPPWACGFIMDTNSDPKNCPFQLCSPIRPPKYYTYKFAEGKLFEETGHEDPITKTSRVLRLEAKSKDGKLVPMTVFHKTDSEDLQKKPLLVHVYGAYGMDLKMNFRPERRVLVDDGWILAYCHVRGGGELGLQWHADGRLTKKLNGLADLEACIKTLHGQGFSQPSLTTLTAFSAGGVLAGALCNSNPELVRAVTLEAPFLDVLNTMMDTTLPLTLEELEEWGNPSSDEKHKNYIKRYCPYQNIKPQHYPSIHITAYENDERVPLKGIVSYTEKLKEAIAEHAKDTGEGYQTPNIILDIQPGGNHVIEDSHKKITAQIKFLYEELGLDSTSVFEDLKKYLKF
MEKK3 PB1 HTS: modulators of MEKK3-MEK5 PB1 binding, primary screen, biochemical, wildtype MEKK3, multiplex bead flow cytometry, Alexa488-MEK5; Mitogen-activated protein kinase kinase kinase 3 (Homo sapiens), Q99759; bead-based flow cytometry, Alexa488-MEK5 binding to MEKK3; actives lie on both sides; 0 = blocked by unlabeled MEK5, 100 = vehicle; binding response (% of control), % at 10 µM; 290,000 tested, 1.4% active;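 active = binding response more than 3 SD above or below the average of its plate-row segment, actives on both sides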;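 note: Alexa488 bead fluorescence after subtracting the streptavidin-only scavenger bead signal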
MEKK2 WT-MEK5: modulators of MEK5 binding to wildtype MEKK2, primary screen, biochemical, multiplex bead flow cytometry, Alexa488-MEK5. Mitogen-activated protein kinase kinase kinase 2 (Homo sapiens), Q9Y2U5. Alexa488-MEK5 binding to MEKK2 WT; actives lie on both sides. binding response (% of control), % at 10 µM. 290,000 tested, 1.1% active. AID 1531, 2009; in the data active = binding response below about 67% or above about 130%
UBC13 polyUb: UBC13 polyubiquitin chain formation inhibitors, primary screen, biochemical, TR-FRET, uHTS | inhibition, % at 20 µM | Ubiquitin-conjugating enzyme E2 N (Homo sapiens), P61088 | AID 485273, 2010 | 330,000 tested, 0.47% active; in the data active = inhibition above about 45%, passing the limit was not always enough
PREPL confirm: human PREPL enzyme inhibitors, confirmation, biochemical, fluorescence polarization. 2,000 tested, 67% active. recombinant PREPL, fluorescence polarization activity probe. shares compounds with PREPL inh. AID 2803, 2010. inhibition, % at 5.96 µM
Casp3 UBC13 ctr: CASP3 inhibitor validation, counterassay for project on UBE2N polyubiquitination blockers, biochemical, one dose | Recombinant caspase-3, Caspase-Glo 3/7 luminescence, 60 min | inhibition, % at 20 µM | shares compounds with UBC13 polyUb | AID 488856, 2010 | 1,400 tested, 4% active;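 active = mean inhibition across replicates above about 26%, limit read from the data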
UBC13 conf: UBC13 polyubiquitination inhibitors, single-point retest, confirmation, biochemical, TR-FRET, single concentration. shares compounds with UBC13 polyUb. inhibition, % at 10 µM. 1,400 tested, 68% active; in the data active = inhibition above about 45%
Apaf-1 inh conf: Apaf-1 inhibitors, single-dose retest, confirmation, biochemical, fluorescence, DEVD-Rh110, 20 µM; shares compounds with Apaf-1 inh; reconstituted apoptosome, caspase-3 DEVD-Rh110 fluorescence; inhibition, % at 20 µM; 1,800 tested, 25% active; AID 504614, 2011;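 active = mean inhibition of at least 40% at 20 µM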
Rh110 quench: Rh110 fluorescence interference by putative Apaf-1 inhibitors, confirmation, artefact control for Apaf-1 inhibitor project, biochemical, 20 µM. activation (fluorescence interference), % at 20 µM. quenched caspase reaction. shares compounds with Apaf-1 inh. 1,800 tested, under 10 active;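 active = signal rise of 40% or more at 20 µM, treated as a fluorescence artifact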
Fluor interf inh: fluorescence interference of Apaf-1 inhibitor hits, dose response, artefact control for Apaf-1 inhibitor project; shares compounds with Apaf-1 inh; fluorescence interference counterscreen, Apaf-1 assay format; IC50, µM; 460 tested, under 10 active; AID 588538, 2011; call rule not given here
Of the large screens only hits and unclear results are named; the others gave an inactive call (follow-up assays come after a bar, where shown). Cut-off read from the data, not from the text of the source, unless noted: active = inhibition above about 43%; inactive = the rest.

COc1ccc(NC(=O)CSc2nc3c(sc4ccccc43)c(=O)n2CCCN2CCCC2)cc1	MEKK2 mut-MEK5 39.0, MEKK2 WT-MEK5 176.0, UBC13 polyUb 49.8 | Casp3 UBC13 ctr inactive | UBC13 conf 54.3
CC(NC(=O)[C@@H](C)NC(=O)[C@@H]1Cc2ccccc2CN1C(=O)OC(C)(C)C)c1ccccc1 (some centres undefined)	none
CSc1nnc(-c2cc(C)on2)n1-c1ccccc1	none
COc1cc2c(C#N)c(N3CCc4ccccc4C3)nc(N)c2c(N)n1	Apaf-1 inh 94.3, PREPL inh 49.3 | PREPL confirm 53.8 | Apaf-1 inh conf inactive | Rh110 quench inactive
CC[C@@H](C)[C@@H]1CN([C@@H](CN2CCC[C@H]2CN2C(N)=NC[C@H]2C(C)C)C(C)C)C(=N)N1CCCC1CCCC1	Apaf-1 inh 40.5, PREPL inh 54.2, UBC13 polyUb 52.9 (no result: MEKK2 mut-MEK5, MEKK3 PB1 HTS, MEKK2 WT-MEK5) | PREPL confirm 50.3 | Casp3 UBC13 ctr inactive | UBC13 conf 56.4 | Apaf-1 inh conf inactive | Rh110 quench inactive
Nc1c(C(=O)NCc2ccccc2)c2nc3ccccc3nc2n1CCCN1CCOCC1	Apaf-1 inh 49.4, PREPL inh 44.6 | PREPL confirm inactive | Apaf-1 inh conf inactive | Rh110 quench inactive
CC(C)N(CCNC(=O)c1nn(Cc2ccccc2)c(=O)c2ccccc12)C(C)C	none
Nc1c(C(=O)NCc2ccc(F)cc2)c2nc3ccccc3nc2n1CCCN1CCOCC1	Apaf-1 inh 59.2, PREPL inh 61.2 | PREPL confirm 46.4 | Apaf-1 inh conf inactive | Rh110 quench inactive
CC[C@@H](C)[C@@H]1CN([C@@H](CN2CCC[C@H]2CN2C(N)=NC[C@@H]2Cc2ccccc2)C(C)C)C(=N)N1CCCC1CCCC1	Apaf-1 inh 63.1, PREPL inh 55.7, UBC13 polyUb 72.3 (no result: MEKK2 mut-MEK5, MEKK3 PB1 HTS, MEKK2 WT-MEK5) | PREPL confirm 50.2 | Casp3 UBC13 ctr inactive | UBC13 conf 76.0 | Apaf-1 inh conf inactive | Rh110 quench inactive
COc1ccc(C(O)(C(C)C)C(CN2CCOCC2)c2ccc(Cl)cc2)cc1 (centres undefined)	none
COc1cc(C(=O)NNC(=O)CN2C(=O)NC(C)(c3ccc(C)cc3)C2=O)cc(OC)c1OC (centres undefined)	none (no result: MEKK2 mut-MEK5, MEKK3 PB1 HTS, MEKK2 WT-MEK5)
CC(C)n1cnc2c(NCc3ccccc3)cc(N[C@H](C)CO)cc21	Apaf-1 inh 96.7, PREPL inh 60.5 (no result: MEKK2 mut-MEK5, MEKK3 PB1 HTS, MEKK2 WT-MEK5) | PREPL confirm inactive | Apaf-1 inh conf 95.6 | Rh110 quench inactive | Fluor interf inh inactive
CCOc1ccccc1N1CCN(C(=O)c2cc3cc(OC)ccc3[nH]2)CC1	none
Cc1cc(C)cc(NC(=O)Nc2ccc(-n3ccc(C(F)(F)F)n3)cc2)c1	none
CC1CCC(C(C)C)C(OC(=O)COC(=O)c2ccc(N)cc2)C1 (centres undefined)	none
Cc1ccc(S(=O)(=O)NCCC(=O)NCCc2ccc(S(N)(=O)=O)cc2)cc1C	none (no result: MEKK2 mut-MEK5, MEKK3 PB1 HTS, MEKK2 WT-MEK5)
COCCNC(=S)N=Nc1c(O)[nH]c2c(C)cc(C)cc12	UBC13 polyUb 87.2 | Casp3 UBC13 ctr inactive | UBC13 conf 101.6
O=C(CCN1C(=O)c2ccc(Br)cc2C1=O)NC1CCCCC1	none
CC(C)C[C@@H]1CN=C(N)N1C[C@@H]1CCCN1C[C@@H](C(C)C)N1C[C@@H](Cc2ccccc2)N(CCc2ccc(Cl)c(Cl)c2)C1=N	Apaf-1 inh 63.4, PREPL inh 70.4 (no result: MEKK2 mut-MEK5, MEKK3 PB1 HTS, MEKK2 WT-MEK5) | PREPL confirm 64.0 | Apaf-1 inh conf inactive | Rh110 quench inactive
COc1cccc(NC(=O)CSc2nc3ccccc3c(=O)n2CCCC(=O)NCCCN2CCOCC2)c1	UBC13 polyUb 61.0 | Casp3 UBC13 ctr inactive | UBC13 conf 78.6
CC(C)C[C@@H]1CN=C(N)N1C[C@@H]1CCCN1C[C@H](C)N1C[C@@H](Cc2ccccc2)N(CCc2ccc(Cl)c(Cl)c2)C1=N	Apaf-1 inh 63.0, PREPL inh 45.0, UBC13 polyUb 75.5 (no result: MEKK2 mut-MEK5, MEKK3 PB1 HTS, MEKK2 WT-MEK5) | PREPL confirm inactive | Casp3 UBC13 ctr inactive | UBC13 conf 71.1 | Apaf-1 inh conf inactive | Rh110 quench inactive
CC(=O)N1CCN(c2ccc(NC(=O)c3cccc(OCc4ccccc4)c3)cc2)CC1	none
COc1ccc(NC(=O)CSc2nc3c(c(-c4cccs4)c2C#N)CN(C)CC3)cc1OC	Apaf-1 inh 66.9, PREPL inh 44.5 | PREPL confirm inactive | Apaf-1 inh conf inactive | Rh110 quench inactive
Cc1ccc(S(=O)(=O)N2CCC(C(=O)Nc3ccc(N4CCOCC4)cc3)CC2)cc1C	none (no result: MEKK2 mut-MEK5, PREPL inh, MEKK3 PB1 HTS, MEKK2 WT-MEK5)
O=C(COc1ccccc1Cl)Nc1ccc(N2CCCC2)cc1	none
CCC(COC)Oc1cc(NCc2ccccc2)c2ncn(C(C)C)c2c1 (centres undefined)	Apaf-1 inh 97.2, PREPL inh 51.6 (no result: MEKK2 mut-MEK5, MEKK3 PB1 HTS, MEKK2 WT-MEK5) | PREPL confirm inactive | Apaf-1 inh conf 67.2 | Rh110 quench inactive | Fluor interf inh inactive
CCN(CC)CCNC(=O)c1ccc(NC(=O)c2cccc(S(=O)(=O)Nc3ccc(C)cc3)c2)cc1	none
